Results taken from ChEMBL document CHEMBL1148978, “Lignan derivatives and a norditerpene from the seeds of Vitex negundo” (J Nat Prod, 2004).
Calls of active or inactive are those of the source. The rule behind the calls is not given here.

Columns and labels:
[1] = test system: Radical scavenging activity; assay: Antioxidant activity assessed as DPPH radical scavenging activity at 0.02 mM; format: functional
Procedure, shortened: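 Sample in EtOH (0.02 mM final) added to 0.1 M acetate buffer pH 5.5 plus 0.5 mM DPPH in EtOH. Mixture stood 30 min at room temperature. Modified from a published DPPH method.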

[2] = Antioxidant activity assessed as inhibition of lipid peroxidation at 0.5 mM after 5 days by ferric-thiocyanate method; format: functional
Procedure, shortened: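 Linoleic acid peroxidation: 2.51% linoleic acid in EtOH mixed with 0.05 M phosphate buffer pH 7.0, EtOH and water. Sample added from 10 mM EtOH stock, 0.5 mM final. Capped vial kept in dark at 40 °C for 5 days. Aliquot diluted in 75% EtOH, ammonium thiocyanate and ferrous chloride in HCl added, A500 read after 3 min. Blank lacks compound.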

Row | Structure (SMILES) | Activity [1] | Activity [2]
1 | COc1cc(-c2c3c(cc4cc(OC)c(O)cc24)C(=O)NC3)ccc1O | Active | Active
2 | COc1cc(-c2c3c(cc4cc(OC)c(O)cc24)C(=O)OC3)ccc1O | Active | Active
3 | COc1cc(-c2cc(C=O)cc3cc(OC)c(O)cc23)ccc1O | Active | Active
4 | COc1cc([C@H]2c3cc(O)c(OC)cc3C=C(C=O)[C@@H]2CO)ccc1O | Active | Active
5 | COc1cc([C@H]2c3c(ccc(O)c3OC)C=C(C=O)[C@@H]2CO)ccc1O | Active | Active
6 | COc1cc(-c2c(O)c(C=O)cc3cc(OC)c(O)cc23)ccc1O | Active | Active
